These results are taken from ChEMBL document CHEMBL1926650, “Bioactive lignans from the rhizomes of Acorus gramineus” (J Nat Prod, 2011).

The subject of one data set is SK-MEL-2. The data set is described as follows: Cytotoxicity against human SK-MEL-2 cells by sulforhodamine B assay. It counts as functional, cell-based.
The test system of data set [1] is HUVEC. The data set is described as follows: Cytotoxicity against HUVEC by sulforhodamine B assay. It counts as cell-based. The settings on record: Homo sapiens.
Another data set relates to A549. The data set is described as follows: Cytotoxicity against human A549 cells by sulforhodamine B assay. It counts as functional, cell-based.
For another data set, the system named is SK-OV-3. The data set is described as follows: Cytotoxicity against human SKOV3 cells by sulforhodamine B assay. The format is functional, cell-based.
A further data set concerns BV-2. Kind of data set: Anti-neuroinflammatory activity in mouse BV2 cells assessed as inhibition of LPS-induced NO production pretreated for 30 mins before LPS-stimulation measured after 24 hrs by Griess reaction. The format is functional, cell-based. The method, boiled down: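 Murine BV-2 microglia activated with LPS; NO output was estimated from nitrite, its soluble oxidation product, measured in the culture medium with the Griess reaction. The value is the IC50 for lowering that nitrite.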

Data set [2] can be described thus: Cytotoxicity against LPS-stimulated mouse BV2 cells assessed as cell viability after 24 hrs by MTT assay relative to control. The settings on record: read-out: Activity. It counts as cell-based, BV-2.
The test system of data set [3] is HUVEC. The data set is described as follows: Selectivity index, ratio of IC50 for HUVEC to IC50 for human SKMEL2 cells.

Each structure is given as a SMILES string.

In the case of `COc1cc([C@@H]2c3cc4c(cc3[C@@H](O[C@@H]3O[C@@H]5CO[C@@H](C)O[C@H]5[C@H](O)[C@H]3O)[C@H]3COC(=O)[C@H]23)OCO4)cc(OC)c1O` [ETOPOSIDE], the half-inhibitory concentration (IC50) with SK-MEL-2 turned out to be 0.41 µM; in the data set with HUVEC [1] it was 1.86 µM; in the data set with A549, 0.44 µM; with SK-OV-3 it was 1.31 µM.

With `COc1cc(C[C@H](CO)Oc2ccc(CCCO)cc2OC)ccc1O` [LIGRAMINOL E], the concentration for half-maximal inhibition (IC50) in the data set on SK-MEL-2 is greater than 10 µM; in the data set on A549, greater than 10 µM; in the data set on BV-2 it was greater than 200 µM; in the data set on SK-OV-3, greater than 10 µM. The viability at 24 h in data set [2] was determined as 97.1%.

`COc1cc([C@H](O)[C@H](CO)Oc2ccc(CCCO)cc2OC)ccc1O`: the IC50 in the data set on SK-MEL-2 is greater than 10 µM; with A549, greater than 10 µM; in the data set on BV-2 it was 53 µM; in the data set on SK-OV-3, greater than 10 µM. Besides, the viability at 24 h in data set [2] was 96.7%.

For the compound `COc1ccc(C[C@@H](CO)Oc2ccc(CCCO)cc2OC)cc1OC` [LIGRAMINOL D], the concentration for half-maximal inhibition (IC50) is greater than 10 µM in the data set with SK-MEL-2; 22.6 µM in the data set on HUVEC [1]; 8.28 µM in the data set with A549; 18.4 µM in the data set with BV-2; greater than 10 µM in the data set with SK-OV-3. For the same compound, the viability at 24 h in data set [2] is 98.4%.

Turning to `COc1cc([C@@H](O)[C@@H](CO)Oc2ccc(CCCO)cc2OC)ccc1O`, the IC50 in the data set on SK-MEL-2 is greater than 10 µM; in the data set with A549 it was greater than 10 µM; in the data set with BV-2, 52 µM; with SK-OV-3, greater than 10 µM. Further, in data set [2], the viability at 24 h was found to be 97.5%.

Take `C/C=C/c1cc(OC)c(O[C@H](C)[C@H](O)c2ccc(OC)c(OC)c2)c(OC)c1`: the IC50 in the data set with SK-MEL-2 was greater than 10 µM; in the data set on A549 it was greater than 10 µM; in the data set with BV-2, 176 µM; with SK-OV-3 it was greater than 10 µM. Also, the viability at 24 h in data set [2] is 102%.

As to `C/C=C/c1cc(OC)c(O[C@H](C)[C@H](O)c2cc(OC)c(OC)c(OC)c2)c(OC)c1`, the IC50 in the data set with SK-MEL-2 is greater than 10 µM; with A549, greater than 10 µM; in the data set with BV-2, greater than 200 µM; with SK-OV-3 it was greater than 10 µM. In addition, in data set [2], the viability at 24 h was determined as 101%.

Regarding `COc1ccc([C@H]2O[C@H](c3cc(OC)c(OC)c(OC)c3)[C@@H](C)[C@H]2C)cc1OC` [LIGRAMINOL A], the concentration for half-maximal inhibition (IC50) in the data set with SK-MEL-2 was determined as 4.53 µM; with HUVEC [1], 27.2 µM; in the data set on A549, 6.92 µM; in the data set with BV-2, 21.5 µM; in the data set with SK-OV-3, 9.44 µM. Also, the “Ratio IC50” value with HUVEC [3] was 6. Moreover, the viability at 24 h in data set [2] is 88.6%.

Consider `COc1ccc([C@H]2O[C@@H](c3ccc(OC)c(OC)c3)[C@H](C)[C@H]2C)cc1OC` [VERAGUENSIN], for which the IC50 in the data set on SK-MEL-2 was greater than 10 µM; with A549, greater than 10 µM; with BV-2, 48.4 µM; with SK-OV-3, greater than 10 µM. Moreover, the viability at 24 h in data set [2] is 104%.

In the case of `COc1ccc([C@H]2O[C@H](c3cc(OC)c(OC)c(OC)c3)[C@@H](C)[C@@H]2C)cc1OC`, the 50% inhibitory concentration (IC50) with SK-MEL-2 was greater than 10 µM; in the data set on A549, greater than 10 µM; with BV-2, 125 µM; in the data set on SK-OV-3 it was greater than 10 µM. Besides, the viability at 24 h in data set [2] is 87.3%.

For the compound `COc1cc([C@@H]2O[C@@H](c3cc(OC)c(O)c(OC)c3)[C@H](CO[C@@H]3O[C@H](CO)[C@@H](O)[C@H](O)[C@H]3O)[C@H]2CO)cc(OC)c1O` [LIGRAMINOL B], the IC50 is greater than 10 µM in the data set with SK-MEL-2, greater than 10 µM in the data set with A549, 23 µM in the data set on BV-2 and greater than 10 µM in the data set on SK-OV-3. Besides, the viability at 24 h in data set [2] worked out at 84.4%.

Consider `CNC(=N)NCCC[C@H](N)C(=O)O` [TILARGININE], for which the IC50 with BV-2 turned out to be 15.4 µM. Further, the viability at 24 h in data set [2] stood at 98.7%.

`COc1ccc([C@H]2O[C@H](c3ccc(OC)c(OC)c3)[C@@H](C)[C@H]2C)cc1OC` [GANSCHISANDRINE]: the IC50 is greater than 10 µM in the data set with SK-MEL-2, greater than 10 µM with A549, 76 µM in the data set on BV-2 and greater than 10 µM in the data set on SK-OV-3. In data set [2], the viability at 24 h stood at 104%.

Turning to `C/C=C\c1ccc(O[C@H](C)[C@H](OC(C)=O)c2ccc(OC)c(OC)c2)c(OC)c1` [LIGRAMINOL C], the IC50 in the data set with SK-MEL-2 was greater than 10 µM; in the data set on HUVEC [1] it was 25.9 µM; in the data set with A549, 9.54 µM; in the data set on BV-2, 16.2 µM; in the data set with SK-OV-3 it was greater than 10 µM. Besides, the viability at 24 h in data set [2] is 90.5%.
